The values below come from paper PMC10523135 (RSC Advances, 2023).

Common to all, as to format: cell-based
Assay [1] deals with A549 (human lung cancer cell line). The experiment in a line: CCK-8 antiproliferative assay, A549. The following applies: A549, 48 h, read-out: IC50 (μM) ± SD A549. On the technique in general: Formazan colour is commonly taken as a measure of viable cells.
For assay [2], the system named is HeLa (human cervical cancer cell line). Put plainly: CCK-8 antiproliferative assay, HeLa. The following applies: 48 h, read-out: IC50 (μM) ± SD Hela. The procedure, abridged: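 HeLa cells were grown in RPMI 1640 with 10% FBS and 1% penicillin/streptomycin at 37 °C, 5% CO2. They were seeded at 5 × 10^4 cells per well and left 24 h. Test compound was diluted from […] DMSO stock into medium, with final DMSO below 0.1%, and exposure lasted 48 h. CCK-8 was then added for 2 h at 37 °C and absorbance read at 450 nm. IC50 came from viability data; experiments were done three times.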

In assay [3] the test system is MCF-7 (human breast cancer cell line). Put plainly: CCK-8 antiproliferative assay, MCF-7. The following applies: MCF7, 48 h, read-out: IC50 (μM) ± SD MCF-7.

In general, IC50 refers to the concentration that gives 50% inhibition.

Turning to `O=C(CCCCCCC(=O)Nc1ccccc1)NO` [SAHA], the results for the IC50 in assay [1] and in assay [2] were 3.54 ± 0.25 µM and 1.03 ± 0.33 µM, respectively.

For the compound `CNC(=O)c1c(C)oc2cc(Oc3ncnc4cc(OC)c(OC)cc34)ccc12` [Fruquintinib], the results for the IC50 in assay [3] and in assay [2] were > 20 µM and 8.35 ± 0.47 µM, respectively.
